Experimental findings from ChEMBL document CHEMBL3593206, “SAR Studies of Exosite-Binding Substrate-Selective Inhibitors of A Disintegrin And Metalloprotease 17 (ADAM17) and Application as Selective in Vitro Probes” (J Med Chem, 2015) are described below.

Each structure is given as a SMILES string. Calls of active or inactive are those of the source. The calls are words filed in the database; no cut-off is given here. Bounds are passed on as bounds.

For data set [1], the target named is Matrix metalloproteinase-14 (Homo sapiens, UniProt P50281). The experiment in a line: Inhibition of MMP14 (unknown origin) using Mca-KLPGL-Dnp-AR as substrate at 100 uM preincubated for 30 mins followed by substrate addition measured after 1 hr by fluorescence assay relative to control.
The target of data set [2] is T1, Matrix metalloproteinase-9 (Homo sapiens, UniProt P14780). The experiment in a line: Inhibition of MMP9 (unknown origin) using Mca-KLPGL-Dnp-AR as substrate preincubated for 30 mins followed by substrate addition measured after 1 hr by fluorescence assay. Summed up: (§1)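 Inhibitor as 10-point 1:3 dilutions from 300 μM, 30 min at RT. Substrate added from a 30 μM 3× solution. Single fluorescence read (ex 324/em 393 nm) after 1 h at RT.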

Data set [3] can be described thus: Cytotoxicity against CHOK1 cells assessed as inhibition of cell viability up to 33 uM after 72 hrs by CellTiter-Glo assay. It counts as cell-based, Cricetulus griseus. As to conditions: chinese hamster, cho-k1, 72 h. Background: ATP-based viability assays read luminescence as a measure of living cells.
The target of data set [4] is T2, 72 kDa type IV collagenase (Homo sapiens, UniProt P08253). The experiment in a line: Inhibition of MMP2 (unknown origin) using Mca-KLPGL-Dnp-AR as substrate at 100 uM preincubated for 30 mins followed by substrate addition measured after 1 hr by fluorescence assay relative to control. Put shortly: as §1
Target sequence in this assay (P08253 110-660 limits assumed): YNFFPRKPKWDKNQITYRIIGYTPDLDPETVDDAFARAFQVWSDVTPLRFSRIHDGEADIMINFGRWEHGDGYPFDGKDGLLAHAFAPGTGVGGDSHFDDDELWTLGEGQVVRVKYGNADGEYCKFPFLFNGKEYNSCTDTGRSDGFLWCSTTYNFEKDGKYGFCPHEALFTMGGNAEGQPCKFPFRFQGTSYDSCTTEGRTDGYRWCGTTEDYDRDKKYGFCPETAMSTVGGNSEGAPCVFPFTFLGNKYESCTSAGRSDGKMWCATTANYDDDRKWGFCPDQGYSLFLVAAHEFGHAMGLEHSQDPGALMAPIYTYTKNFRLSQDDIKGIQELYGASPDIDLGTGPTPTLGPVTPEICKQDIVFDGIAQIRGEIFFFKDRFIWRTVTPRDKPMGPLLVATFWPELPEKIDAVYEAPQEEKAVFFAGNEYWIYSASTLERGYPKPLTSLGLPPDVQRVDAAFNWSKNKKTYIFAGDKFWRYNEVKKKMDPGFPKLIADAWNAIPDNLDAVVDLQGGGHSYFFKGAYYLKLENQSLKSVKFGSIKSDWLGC
In data set [5] the target is T3, Disintegrin and metalloproteinase domain-containing protein 10 (Homo sapiens, UniProt O14672).
T3 sequence (O14672 whole entry): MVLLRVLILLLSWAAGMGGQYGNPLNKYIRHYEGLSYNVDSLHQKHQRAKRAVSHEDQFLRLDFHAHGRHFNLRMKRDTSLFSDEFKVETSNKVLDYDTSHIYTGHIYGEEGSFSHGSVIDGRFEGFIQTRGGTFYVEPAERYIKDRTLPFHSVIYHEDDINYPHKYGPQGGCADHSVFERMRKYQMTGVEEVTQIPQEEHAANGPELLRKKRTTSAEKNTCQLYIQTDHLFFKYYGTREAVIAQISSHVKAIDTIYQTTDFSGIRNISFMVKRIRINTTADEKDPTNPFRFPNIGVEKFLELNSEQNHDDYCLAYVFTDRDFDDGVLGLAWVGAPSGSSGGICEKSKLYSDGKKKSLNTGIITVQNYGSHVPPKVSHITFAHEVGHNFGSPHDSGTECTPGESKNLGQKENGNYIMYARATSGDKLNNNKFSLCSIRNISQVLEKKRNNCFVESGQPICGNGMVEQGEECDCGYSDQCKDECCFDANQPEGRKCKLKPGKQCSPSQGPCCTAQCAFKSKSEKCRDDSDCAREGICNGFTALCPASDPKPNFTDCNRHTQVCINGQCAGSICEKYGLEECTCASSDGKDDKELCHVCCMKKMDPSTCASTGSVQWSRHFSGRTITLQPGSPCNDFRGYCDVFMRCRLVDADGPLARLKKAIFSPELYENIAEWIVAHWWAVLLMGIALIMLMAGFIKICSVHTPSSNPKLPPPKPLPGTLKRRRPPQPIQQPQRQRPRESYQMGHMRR
The experiment in a line: Inhibition of ADAM10 (unknown origin) preincubated for 30 mins followed by substrate addition measured every 30 mins for 2 hrs by fluorescence assay. Put shortly:
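Enzyme at 30 nM (3× solution) in 10 mM Hepes, 0.001% Brij-35, pH 7.5. Inhibitor series of 10 points, 1:3, from 300 μM, preincubated 30 min at RT. Glycosylated substrate added from a 30 μM 3× solution. Fluorescence (ex 360/em 460 nm) read every 30 min for 2 h. Inhibition taken from hydrolysis rates against substrate-only and substrate-plus-enzyme wells.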

For data set [6], the target named is T1, Matrix metalloproteinase-9. The experiment in a line: Inhibition of MMP9 (unknown origin) using Mca-KLPGL-Dnp-AR as substrate at 100 uM preincubated for 30 mins followed by substrate addition measured after 1 hr by fluorescence assay relative to control. Summed up: as §1
The target in data set [7] is T2, 72 kDa type IV collagenase. The experiment in a line: Inhibition of MMP2 (unknown origin) using Mca-KLPGL-Dnp-AR as substrate preincubated for 30 mins followed by substrate addition measured after 1 hr by fluorescence assay. Put shortly: as §1
Target sequence in this assay (P08253 whole entry, the tested form may be a part): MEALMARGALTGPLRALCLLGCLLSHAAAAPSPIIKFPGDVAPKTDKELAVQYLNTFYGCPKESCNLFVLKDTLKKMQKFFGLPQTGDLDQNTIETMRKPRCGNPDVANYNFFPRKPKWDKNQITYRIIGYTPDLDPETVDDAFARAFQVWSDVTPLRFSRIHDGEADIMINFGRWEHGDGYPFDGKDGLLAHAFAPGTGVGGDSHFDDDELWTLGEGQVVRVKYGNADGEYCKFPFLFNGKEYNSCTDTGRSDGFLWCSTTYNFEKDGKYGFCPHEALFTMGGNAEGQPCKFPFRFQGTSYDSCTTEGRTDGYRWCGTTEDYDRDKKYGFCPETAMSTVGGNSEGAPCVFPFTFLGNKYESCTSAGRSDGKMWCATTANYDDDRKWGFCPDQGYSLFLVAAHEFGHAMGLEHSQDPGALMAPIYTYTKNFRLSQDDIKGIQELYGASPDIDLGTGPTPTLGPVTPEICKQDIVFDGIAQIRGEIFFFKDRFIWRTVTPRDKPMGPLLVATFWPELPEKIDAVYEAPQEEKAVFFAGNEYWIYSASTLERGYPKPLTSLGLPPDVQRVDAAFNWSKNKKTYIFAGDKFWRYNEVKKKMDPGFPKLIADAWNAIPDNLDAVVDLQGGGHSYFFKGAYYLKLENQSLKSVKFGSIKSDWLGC
In data set [8] the target is T4, Disintegrin and metalloproteinase domain-containing protein 10 (Homo sapiens) (UniProt O14672).
T4 sequence (whole entry): T3 sequence (O14672 whole entry)
The experiment in a line: Inhibition of ADAM10 in HTSMC assessed as inhibition of constitutive release of fractalkine/CX3CL1 at 10 uM preincubated for 30 mins measured after 4 to 24 hrs by ELISA. In general terms: An ELISA detects its analyte on a solid surface through an enzyme-linked reagent.

Another data set deals with MDA-MB-231. The experiment in a line: Cytotoxicity against human MDA-MB-231 cells assessed as inhibition of cell viability up to 33 uM after 72 hrs by CellTiter-Glo assay. The class given is cell-based. As to conditions: mda-mb-231, 72 h.
The test system of the next data set is HepG2. The experiment in a line: Cytotoxicity against human HepG2 cells assessed as inhibition of cell viability up to 33 uM after 72 hrs by CellTiter-Glo assay. It counts as cell-based. As to conditions: hepg2, 72 h.
For data set [9], the system named is ADAM17 (Homo sapiens). The experiment in a line: Inhibition of ADAM17 in HCC1806 cells assessed as inhibition of DDR1 shedding by immunoblot analysis. (In general: Immunoblotting shows a protein as a band on a membrane.)
For data set [10], the target named is T5, Disintegrin and metalloproteinase domain-containing protein 17 (Homo sapiens, UniProt P78536). The experiment in a line: Inhibition of ADAM17 in HTSMC assessed as inhibition of DDR1 shedding at 10 to 40 uM by immunoblot analysis relative to control.
Data set [11] concerns the target T5, Disintegrin and metalloproteinase domain-containing protein 17. The experiment in a line: Inhibition of ADAM17 in HTSMC assessed as inhibition of DDR1 shedding by immunoblot analysis.
The target is the same in data set [12]. The experiment in a line: Inhibition of ADAM17 in human HT1080 cells assessed as inhibition of cell invasion after 5 to 24 hrs by Transwell assay. It counts as cell-based. As to conditions: HT-1080.
For data set [13], the system named is A549. The experiment in a line: Potentiation of doxorubicin-mediated inhibition of human A549 cell viability at 40 uM incubated for 1 hr followed by doxorubicin addition measured after 72 hrs by CellTiter-Glo assay. It counts as functional, cell-based. Put shortly:
(§2)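 A549 cells (1250 per well) in serum-free F12 were pretreated 1 h at 37 °C with 40 μM final test compound. Gefitinib, etoposide or doxorubicin was then added as 10-point 1:3 dilutions from 300 μM. After 72 h, viability was read by CellTiter-Glo luminescence and scaled between 100 μM gefitinib (0%) and 1% DMSO (100%).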

Data set [14] has as its system ADAM17 (Homo sapiens). The experiment in a line: Inhibition of ADAM17 in HCC1806 cells assessed as inhibition of DDR1 shedding at 10 to 40 uM by immunoblot analysis relative to control.
Data set [15] has as its target T5, Disintegrin and metalloproteinase domain-containing protein 17. The experiment in a line: Inhibition of ADAM17 in human SK-MEL-28 cells assessed as inhibition of notch shedding at 25 uM relative to control. It counts as cell-based.
The test system of data set [16] is A549. The experiment in a line: Potentiation of etoposide-mediated inhibition of human A549 cell viability at 40 uM incubated for 1 hr followed by etoposide addition measured after 72 hrs by CellTiter-Glo assay. It counts as functional, cell-based. Put shortly:
as §2

Data set [17] addresses T5, Disintegrin and metalloproteinase domain-containing protein 17. The experiment in a line: Inhibition of ADAM17 in human EAhy926 cells assessed as inhibition of neprilysin shedding at 15 uM relative to control. The class given is cell-based.

T1 sequence (P14780 whole entry): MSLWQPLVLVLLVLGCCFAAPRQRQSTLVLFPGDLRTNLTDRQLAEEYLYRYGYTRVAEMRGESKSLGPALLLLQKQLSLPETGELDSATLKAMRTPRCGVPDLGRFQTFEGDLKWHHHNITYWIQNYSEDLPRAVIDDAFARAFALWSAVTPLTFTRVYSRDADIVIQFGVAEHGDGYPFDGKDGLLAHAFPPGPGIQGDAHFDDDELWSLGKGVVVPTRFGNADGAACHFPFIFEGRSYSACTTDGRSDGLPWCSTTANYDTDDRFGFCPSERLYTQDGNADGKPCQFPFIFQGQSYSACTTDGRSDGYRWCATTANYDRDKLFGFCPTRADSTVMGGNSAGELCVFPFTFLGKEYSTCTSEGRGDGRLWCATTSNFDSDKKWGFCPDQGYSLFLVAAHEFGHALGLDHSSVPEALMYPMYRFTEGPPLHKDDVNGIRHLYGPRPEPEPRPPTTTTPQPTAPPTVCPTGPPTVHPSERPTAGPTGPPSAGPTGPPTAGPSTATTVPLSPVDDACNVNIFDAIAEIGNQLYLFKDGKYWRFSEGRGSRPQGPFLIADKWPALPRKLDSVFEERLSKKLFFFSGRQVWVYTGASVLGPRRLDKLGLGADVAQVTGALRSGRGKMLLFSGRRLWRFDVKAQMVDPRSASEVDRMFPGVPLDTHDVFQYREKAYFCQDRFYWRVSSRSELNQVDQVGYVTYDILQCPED
T5 sequence (P78536 whole entry, the tested form may be a part): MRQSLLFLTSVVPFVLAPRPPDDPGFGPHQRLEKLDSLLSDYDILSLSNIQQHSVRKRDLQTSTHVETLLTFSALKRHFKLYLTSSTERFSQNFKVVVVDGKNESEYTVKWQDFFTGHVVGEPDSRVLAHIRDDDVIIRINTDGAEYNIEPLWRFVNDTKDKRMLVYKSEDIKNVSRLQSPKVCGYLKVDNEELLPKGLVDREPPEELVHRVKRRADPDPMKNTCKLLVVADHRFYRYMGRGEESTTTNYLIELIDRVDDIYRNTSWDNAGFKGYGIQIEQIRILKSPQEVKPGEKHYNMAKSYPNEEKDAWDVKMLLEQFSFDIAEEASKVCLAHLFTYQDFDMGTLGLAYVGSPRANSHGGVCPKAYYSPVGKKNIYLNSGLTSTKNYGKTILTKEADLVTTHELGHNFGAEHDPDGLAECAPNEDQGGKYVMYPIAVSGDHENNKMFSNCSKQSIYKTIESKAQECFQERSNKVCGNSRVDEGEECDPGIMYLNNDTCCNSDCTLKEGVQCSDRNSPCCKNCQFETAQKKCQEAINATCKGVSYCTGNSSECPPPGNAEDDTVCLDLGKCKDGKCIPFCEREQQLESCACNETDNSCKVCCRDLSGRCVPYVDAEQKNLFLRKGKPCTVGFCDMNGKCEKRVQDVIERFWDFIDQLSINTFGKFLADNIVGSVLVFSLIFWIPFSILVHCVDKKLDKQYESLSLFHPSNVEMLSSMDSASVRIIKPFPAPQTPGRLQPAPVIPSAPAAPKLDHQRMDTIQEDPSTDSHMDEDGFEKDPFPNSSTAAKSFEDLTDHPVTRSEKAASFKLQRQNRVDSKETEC

The inhibition is how much of the control response was suppressed. For orientation: IC50 means the concentration needed to halve the response being measured. As to `CCCC[C@H]1CN([C@@H](Cc2ccc(O)cc2)CN2CCC[C@H]2CN2C(=O)C(=O)NC[C@H]2Cc2ccc3ccccc3c2)C(=O)C(=O)N1CCC12CC3CC(CC(C3)C1)C2`, the inhibition in data set [1], in data set [4], in [6] and in data set [8] was 0% each time. In addition, the IC50 in data set [2], in [5] and in data set [7] was greater than 100 µM throughout. Also, the Activity entry in data set [3] is “Non-toxic”.
For `O=C1NC[C@@H](Cc2ccc(O)cc2)N(C[C@@H]2CCCN2C[C@@H](Cc2ccc3ccccc3c2)N2CC(Cc3ccc(O)cc3)N(CCC34CC5CC(CC(C5)C3)C4)C(=O)C2=O)C1=O` (single isomer, unassigned), the inhibition was 25% in [1]; “Dose-dependent effect” in the data set with ADAM17 (Homo sapiens) [9]; 59% in data set [10]; “Dose-dependent effect” in data set [11]; “Dose-dependent effect” in [12]; 59% with ADAM17 (Homo sapiens) [14]. In addition, the inhibition in [15] and in data set [8] was 0% in each case. Also, the Activity result (in the data set on MDA-MB-231; in the data set with HepG2; in data set [3]) was “Non-toxic” throughout. The molecule also returned an IC50 in [5] greater than 100 µM. Also, the outcome in the data set with A549 [13] and in the data set on A549 [16] was inactive.
Regarding `O=C1NC[C@H](Cc2ccccc2)N(C[C@@H]2CCCN2C[C@@H](CC2CCCCC2)N2C[C@H](Cc3ccc(O)cc3)N(CCc3ccccc3)C(=O)C2=O)C1=O`, the inhibition in [1] was determined as 27%; in data set [4], 0%; in [17], 62%; in data set [6], 13%; in data set [8], 0%. The Activity result (with MDA-MB-231; with HepG2; in data set [3]) was “Non-toxic” in each case. Also, the IC50 in [2], in data set [5] and in data set [7] was greater than 100 µM each time.
